Columns and labels:
[1] = target: E. coli LeuRS (EcLeuRS) (Escherichia coli, UniProt P07813); test: Aminoacylation inhibition; assay type: biochemical
How it was run: (§1)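 Aminoacylation at 37°C with [3H]leucine, started with 4 mM ATP, in Tris-HCl pH 7.5 buffer. Each LeuRS was used at equal activity, i.e. forming 10 pmol Leu-tRNALeu in 5 min. At least six test-compound concentrations were tested. IC50 was taken from a fitted dose-response curve, as the mean of at least two independent experiments.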

[2] = target: T1, SpLeuRS (Streptococcus pneumoniae serotype 4, UniProt Q97SS0); test: Inhibitory kinetics of SpLeuRS aminoacylation; assay type: biochemical; conditions: for Ki: 2 nM SpLeuRS
T1 sequence (Q97SS0 1-833): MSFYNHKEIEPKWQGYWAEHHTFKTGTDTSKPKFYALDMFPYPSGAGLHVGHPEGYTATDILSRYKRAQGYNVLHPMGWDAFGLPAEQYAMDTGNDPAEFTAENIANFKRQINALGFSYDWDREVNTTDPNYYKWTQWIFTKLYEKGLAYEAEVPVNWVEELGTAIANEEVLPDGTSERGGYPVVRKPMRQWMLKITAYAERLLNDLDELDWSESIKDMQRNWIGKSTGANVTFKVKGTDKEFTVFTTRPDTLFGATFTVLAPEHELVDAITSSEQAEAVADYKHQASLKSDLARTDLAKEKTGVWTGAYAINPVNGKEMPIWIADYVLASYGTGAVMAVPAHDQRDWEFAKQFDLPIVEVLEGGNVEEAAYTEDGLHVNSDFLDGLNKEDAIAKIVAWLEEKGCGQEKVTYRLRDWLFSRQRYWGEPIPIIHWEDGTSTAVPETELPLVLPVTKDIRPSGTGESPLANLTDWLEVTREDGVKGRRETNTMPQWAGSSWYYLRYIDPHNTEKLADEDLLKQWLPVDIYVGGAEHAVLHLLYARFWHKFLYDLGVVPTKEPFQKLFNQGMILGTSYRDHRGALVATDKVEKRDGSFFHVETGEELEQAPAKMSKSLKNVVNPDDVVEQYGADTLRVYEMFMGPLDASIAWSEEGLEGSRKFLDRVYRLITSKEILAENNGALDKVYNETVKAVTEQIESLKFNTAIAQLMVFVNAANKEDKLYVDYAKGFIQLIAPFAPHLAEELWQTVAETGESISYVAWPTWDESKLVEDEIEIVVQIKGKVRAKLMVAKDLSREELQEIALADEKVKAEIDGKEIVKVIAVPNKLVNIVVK
How it was run: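 Test compound at 0, 2 or 8 μM. Substrate-velocity data were linearized by reciprocal fitting into Lineweaver-Burk plots to derive kinetic constants and inhibition mode.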

[3] = tested on: A549; test: Cell proliferation assay; assay type: cell-based; conditions: Homo sapiens, A549, read-out: IC50, Human cell lines, A549
How it was run: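 Cells in DMEM/10% FBS, 37°C, 5% CO2. Seeded from 1 × 10^5 cells/mL and allowed to adhere overnight. Test compound added at 2.5–100 μg/mL (0.5% DMSO final), five wells per concentration. Incubated 0, 24, 48 or 72 h, then 4 h with MTS/PMS (20:1), and A492 read. DMSO and medium-only controls. IC50 by nonlinear regression against log concentration.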

[4] = target: T2, Human mitochondrial LeuRS (Homo sapiens, UniProt Q15031); test: Aminoacylation inhibition; assay type: biochemical
T2 sequence (Q15031 1-903): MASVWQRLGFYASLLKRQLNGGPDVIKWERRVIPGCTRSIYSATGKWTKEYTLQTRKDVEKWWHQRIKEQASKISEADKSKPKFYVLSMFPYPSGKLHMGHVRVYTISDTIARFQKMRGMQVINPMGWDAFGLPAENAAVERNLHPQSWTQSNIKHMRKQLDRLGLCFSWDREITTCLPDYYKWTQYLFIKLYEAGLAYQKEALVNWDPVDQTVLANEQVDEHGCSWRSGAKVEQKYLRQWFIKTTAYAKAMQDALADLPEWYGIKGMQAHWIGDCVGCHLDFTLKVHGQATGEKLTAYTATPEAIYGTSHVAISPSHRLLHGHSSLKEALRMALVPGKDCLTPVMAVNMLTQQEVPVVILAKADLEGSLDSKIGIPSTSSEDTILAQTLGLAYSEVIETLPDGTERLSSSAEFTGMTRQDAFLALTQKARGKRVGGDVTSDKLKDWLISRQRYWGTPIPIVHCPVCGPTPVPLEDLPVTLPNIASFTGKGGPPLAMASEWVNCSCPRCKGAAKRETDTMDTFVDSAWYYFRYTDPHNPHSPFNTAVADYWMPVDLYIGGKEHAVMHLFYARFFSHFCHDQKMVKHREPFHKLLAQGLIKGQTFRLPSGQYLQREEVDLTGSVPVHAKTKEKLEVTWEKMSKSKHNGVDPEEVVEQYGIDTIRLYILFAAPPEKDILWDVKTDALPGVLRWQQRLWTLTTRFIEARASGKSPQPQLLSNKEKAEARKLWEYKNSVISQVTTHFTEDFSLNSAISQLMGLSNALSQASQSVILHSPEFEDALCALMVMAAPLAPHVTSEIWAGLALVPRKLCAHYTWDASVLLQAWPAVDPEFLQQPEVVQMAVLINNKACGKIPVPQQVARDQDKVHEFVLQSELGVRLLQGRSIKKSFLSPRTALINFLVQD
How it was run: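 Human cytosolic or mitochondrial LeuRS, expressed in E. coli. Aminoacylation run at 30°C. At least six test-compound concentrations were tested, with enzyme amount set to form 10 pmol Leu-tRNALeu in 5 min. IC50 was taken from a fitted dose-response curve, as the mean of at least two independent experiments.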

[5] = target: T3, S. pneumoniae LeuRS (SpLeuRS) (Streptococcus pneumoniae serotype 4, UniProt Q97SS0); test: Aminoacylation inhibition; assay type: biochemical
T3 sequence (Q97SS0 1-833): T1 sequence (Q97SS0 1-833)
How it was run: as §1

Sequence of E. coli LeuRS (EcLeuRS) (P07813 whole entry): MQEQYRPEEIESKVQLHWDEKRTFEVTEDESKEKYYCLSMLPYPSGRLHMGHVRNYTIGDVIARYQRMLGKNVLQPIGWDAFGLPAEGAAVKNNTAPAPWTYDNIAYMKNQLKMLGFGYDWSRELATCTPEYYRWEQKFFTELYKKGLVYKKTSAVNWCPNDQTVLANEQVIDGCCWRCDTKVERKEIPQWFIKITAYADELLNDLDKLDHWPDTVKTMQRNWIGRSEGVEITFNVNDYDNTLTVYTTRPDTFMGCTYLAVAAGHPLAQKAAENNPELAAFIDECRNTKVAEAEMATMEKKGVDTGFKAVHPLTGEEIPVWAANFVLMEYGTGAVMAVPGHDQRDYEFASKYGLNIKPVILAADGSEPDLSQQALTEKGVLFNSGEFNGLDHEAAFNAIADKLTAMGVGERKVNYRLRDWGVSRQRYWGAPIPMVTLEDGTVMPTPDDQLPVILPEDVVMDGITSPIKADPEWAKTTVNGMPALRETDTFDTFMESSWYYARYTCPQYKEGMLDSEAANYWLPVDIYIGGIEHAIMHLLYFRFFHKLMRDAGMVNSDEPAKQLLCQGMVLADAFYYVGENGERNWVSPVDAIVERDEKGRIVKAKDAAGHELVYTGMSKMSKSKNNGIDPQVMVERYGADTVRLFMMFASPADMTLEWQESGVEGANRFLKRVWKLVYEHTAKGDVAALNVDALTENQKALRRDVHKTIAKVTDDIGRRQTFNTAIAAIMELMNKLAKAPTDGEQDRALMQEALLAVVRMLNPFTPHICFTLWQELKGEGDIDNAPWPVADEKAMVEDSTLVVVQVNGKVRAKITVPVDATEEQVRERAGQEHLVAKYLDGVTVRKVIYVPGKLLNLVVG

SMILES: OB1OCc2ccc(C(O)c3ccccc3)cc21 (stereo not drawn) [ZCL039, [6-(1-phenyl-1-hydroxylmethyl)]-1,3-dihydro-1-hydroxy-2,1-benzoxaborole]
- IC50 [1]: 8250 ± 1200 nM
- IC50 towards SpLeuRS relative to EcLeuRS ([1]; printed as higher): 5 fold
- kcat of SpLeuRS, substrate ATP ([2]; +2 μM ZCL039): 6.35 ± 0.65 s⁻¹
- kcat of SpLeuRS, substrate Leu ([2]; +2 μM ZCL039): 6.44 ± 0.55 s⁻¹
- kcat of SpLeuRS, substrate SptRNALeu ([2]; +2 μM ZCL039): 6.62 ± 0.48 s⁻¹
- kcat of SpLeuRS, substrate ATP ([2]; +8 μM ZCL039): 2.80 ± 0.32 s⁻¹
- kcat of SpLeuRS, substrate Leu ([2]; +8 μM ZCL039): 2.61 ± 0.16 s⁻¹
- kcat of SpLeuRS, substrate SptRNALeu ([2]; +8 μM ZCL039): 2.89 ± 0.24 s⁻¹
- Ki ([2]; substrate ATP): 2630 ± 260 nM
- Ki ([2]; substrate Leu): 2650 ± 220 nM
- Mode of inhibition with respect to ATP and Leu ([2]; Km unaffected, maximum rates decreased): noncompetitive
- Mode of inhibition with regard to tRNALeu ([2]; apparent Km and rate both reduced): uncompetitive
- IC50 [3]: > 200000 nM
- IC50 [4]: > 250000 nM
- IC50 [5]: 1720 ± 50 nM

Reference: PMC3747510 (Scientific Reports, 2013)
